From PubChem
This is a sample that favours compounds with a hit; in the whole collection about 3.5% have one here.
RGS4 act = RGS4 potentiators or activators, primary screen, cell-based, HEK293 M3R inducible RGS4, calcium flux. carbachol calcium flux Fluo4; stronger effect = lower value. B-score at 10 µM. actives 0.92% (n = 310,000). AID 463111, 2010;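 active = B-score of the integrated calcium signal more than 4 SD below the library mean, with starting fluorescence not abnormally high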;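 note: negative B-score means reduced calcium response which marks RGS4 activation or potentiation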
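Material: M3R-expressing HEK293 line, RGS4 induced by doxycycline | Schedule: Overnight RGS4 induction, 30 min dye load 37 °C, 20 min compound RT | Measured by: Fluo4 fluorescence kinetic imaging of calcium | Read-out: Integrated calcium ratio converted to B score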
RGS4 inh = RGS4 inhibitors, primary screen, cell-based, HEK293 M3R inducible RGS4, calcium flux; Regulator of G-protein signaling 4 (Homo sapiens), P49798; Fluo-4 calcium flux; stronger effect = higher value; triggered by carbachol at its EC20; B-score at 10 µM; actives 0.45% (n = 310,000); AID 463165, 2010;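 active = B-score, a plate-corrected calcium signal, over three deviations above library mean, with baseline fluorescence within five deviations of library mean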;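 note: RGS4 expression induced by doxycycline in cells with stable M3 receptor; B-score is computed from the integrated fluorescence ratio over baseline after carbachol; higher B-score means a larger calcium signal and so more RGS4 inhibition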
Target sequence (P49798 whole entry, looked up): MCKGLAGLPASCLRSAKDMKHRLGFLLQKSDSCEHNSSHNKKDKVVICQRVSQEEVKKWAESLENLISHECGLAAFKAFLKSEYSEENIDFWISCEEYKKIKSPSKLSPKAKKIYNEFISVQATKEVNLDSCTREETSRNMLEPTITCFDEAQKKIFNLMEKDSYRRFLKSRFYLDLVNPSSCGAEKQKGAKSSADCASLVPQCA
MrgX1 agonist = agonists of human MrgX1 receptor, primary screen, HEK293 cells, Fluo-4 calcium flux; Mas-related G-protein coupled receptor member X1 (Homo sapiens), Q96LB2; Fluo-4 calcium fluorescence, agonist mode; stronger effect = higher value; B-score at 10 µM; actives 0.44% (n = 310,000); AID 588627, 2011;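 active = calcium response B-score plate-corrected fluorescence ratio at least 3 library SD, with starting fluorescence B-score inside 5 SD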
Target sequence (Q96LB2 whole entry, looked up): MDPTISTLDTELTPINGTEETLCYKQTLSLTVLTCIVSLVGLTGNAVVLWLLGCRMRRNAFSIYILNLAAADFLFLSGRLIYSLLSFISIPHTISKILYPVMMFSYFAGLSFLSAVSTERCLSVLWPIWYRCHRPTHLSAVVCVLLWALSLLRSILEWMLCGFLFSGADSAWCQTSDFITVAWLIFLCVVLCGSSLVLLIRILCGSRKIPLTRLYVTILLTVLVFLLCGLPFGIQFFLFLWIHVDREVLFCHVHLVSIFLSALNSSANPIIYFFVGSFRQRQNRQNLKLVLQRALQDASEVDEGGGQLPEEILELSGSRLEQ
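Material: MrgX1-expressing HEK293 cells; input: 15,000 cells per well; doses: test compound given as first of three sequential additions; schedule: overnight plating before 1 h dye loading; technique: Fluo-4 NW calcium-flux fluorescence, kinetic read; evaluation: baseline-normalised fluorescence change ratio, B-scored; control set: plate-wise positive and negative controls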
MrgX1 antagonist = antagonists of human MrgX1 receptor, primary screen, HEK293 cells, Fluo-4 calcium flux; Mas-related G-protein coupled receptor member X1 (Homo sapiens), Q96LB2; B-score at 10 µM; actives 1.3% (n = 310,000); BAM8-22 antagonism; stronger effect = lower value; AID 588676, 2011;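 active = calcium-response B-score plate-corrected more than 3 library SD below zero, starting fluorescence within 5 deviations, no agonist response on first addition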;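 note: peak minus trough fluorescence over baseline after final BAM8-22 challenge near maximal dose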
MrgX1 PAM = positive allosteric modulators of MrgX1, primary screen, HEK293 cells, Fluo-4 calcium flux. B-score at 10 µM. FDSS; stronger effect = higher value. actives 0.63% (n = 310,000). AID 588675, 2011. Mas-related G-protein coupled receptor member X1 (Homo sapiens), Q96LB2;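 active = plate-corrected calcium response at least 3 library SD above typical, normal starting fluorescence, not activating the receptor alone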;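 note: compound read alongside a low EC10 to EC30 dose of BAM8-22 agonist; peak minus trough fluorescence over baseline measured at the second addition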
MrgX1 PAM conf = MrgX1 positive allosteric modulators, duplicate retest, confirmation, HEK293 cells, Fluo-4 calcium flux | shares compounds with MrgX1 PAM | Fluo-4 calcium fluorescence, FDSS | AID 602413, 2012 | activation (ratio percentage), % at 10 µM | actives 13% (n = 1,200);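 active = ratio at least 3 SD above the weak peptide control, stable starting fluorescence, no direct agonism earlier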;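 note: compound followed by low BAM8-22 agonist challenge near EC20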
HEK293 Ca flux = nonspecific calcium signal in parental HEK293, confirmation, counter-screen for MrgX1 antagonist project, parental HEK293 cells, Fluo-4 calcium flux; shares compounds with MrgX1 antagonist; Fluo-4 calcium fluorescence, FDSS; fluorescence ratio F(max-min)/F0 at 10 µM; actives 2% (n = 4,000); AID 624111, 2012;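 active = duplicate-averaged calcium fluorescence ratio at least three times the standard deviation of buffer wells, a nonspecific response in parental cells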
HEK293 Ca counter = calcium response in parental HEK293 cells, primary screen, counter-screen for MrgX1 allosteric activator project, cell-based, Fluo-4 calcium flux, duplicate. actives 0.4% (n = 4,000). AID 624114, 2012. Fluo-4 fluorescence ratio; stronger effect = higher value. shares compounds with MrgX1 antagonist. fluorescence ratio F(max-min)/F0 at 10 µM;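 active = calcium fluorescence ratio, averaged over duplicates, at least 3 SD of the buffer-well ratio, meaning a nonspecific response in receptor-free cells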;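 note: untransfected parental HEK293 lacking MrgX1 used as counterscreen for MrgX1 allosteric activators; fluorescence change taken during the second addition on a kinetic imager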
HEK293 Ca cntr2 = calcium response in parental HEK293 cells, primary screen, counter-screen for MrgX1 agonist project, cell-based, Fluo-4 calcium flux, duplicate, agonist mode. AID 624115, 2012. Fluo-4 calcium fluorescence (FDSS); stronger effect = higher value. actives 8.7% (n = 4,000). fluorescence ratio F(max-min)/F0 at 10 µM. shares compounds with MrgX1 antagonist;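 active = calcium fluorescence ratio at least three times the spread of buffer wells, meaning a non-specific response in parental cells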
Active calls of the source: *; i = inactive; / = no result shown.

SMILES | RGS4 act | RGS4 inh | MrgX1 agonist | MrgX1 antagonist | MrgX1 PAM | MrgX1 PAM conf | HEK293 Ca flux | HEK293 Ca counter | HEK293 Ca cntr2
O=C(CCNS(=O)(=O)c1ccc(Br)cc1)Nc1cccc(F)c1 | i | i | i | i | i | / | / | / | /
COc1ccccc1C(=O)NNC(=O)c1ccc(F)cc1 | i | i | i | i | i | / | / | / | /
CC1(C)c2ccccc2N(CC(N)=O)C12C=Cc1ccccc1O2 (configuration not stated) | i | i | i | i | 6.8* | i | i | i | i
CSCCC(NS(=O)(=O)c1ccc(Cl)cc1)C(=O)O (configuration not stated) | i | i | i | i | 11* | i | i | i | i
CC(=O)NCc1ccc(C(=O)CCl)s1 | i | i | i | i | i | / | / | / | /
COc1ccc(N/C(C)=C/C(=S)Nc2ccccc2)cc1 | i | i | i | i | 27* | i | i | i | i
COc1cccc(NC(=O)CSc2nc3c(sc4ccccc43)c(=O)n2CCN(C)C)c1 | i | i | i | i | 7.5* | i | i | i | i
Cc1ccc(C(c2sc3nc(C)nn3c2O)N2CCN(CCO)CC2)cc1 (configuration not stated) | i | i | i | i | i | / | / | / | /
O=C1CSC(c2cccc([N+](=O)[O-])c2)N1c1ccc(O)cc1 (configuration not stated) | i | i | i | i | i | / | / | / | /
COc1cc(C(=O)NCc2nnc(SCC(=O)NC3CCCCC3)o2)cc(OC)c1OC | i | i | i | i | i | / | / | / | /
CCOC(=O)c1cccc(NC(=O)CCc2ccccc2)c1 | i | i | i | i | 8.1* | i | i | i | i
CN(C)S(=O)(=O)N1CCC(Oc2cccc(C(=O)NC3CCCCC3)c2)CC1 | i | i | i | i | i | / | / | / | /
COc1ccccc1N1CCN(Cc2nc(-c3ccc(F)cc3)oc2C)CC1 | i | i | i | i | i | / | / | / | /
COc1ccc(CCNC(=O)CCc2ccccc2)cc1OC | i | i | i | i | 7.5* | i | i | i | i
COc1ccc(CNC(=O)CCN2C(=O)c3ccccc3C2=O)cc1OC | i | i | i | i | i | / | / | / | /
COc1ccc(CCNC(=O)c2ccc3c(c2)N(Cc2ccc(F)cc2)CCS3)c(OC)c1 | i | i | i | i | i | / | / | / | /
COc1ccc(CNC(=O)CCN2C(=O)c3ccncc3C2=O)cc1OC | i | i | i | i | 27* | 13%* | i | i | i
O=C(Nc1ccc2c(c1)OCO2)c1ccc(Br)c(S(=O)(=O)N2CCCC2)c1 | i | i | i | i | 14* | i | i | i | i
Cc1cc2cc(CCNC(=O)c3ccc(Br)o3)c(=O)[nH]c2cc1C | i | i | i | i | i | / | / | / | /
COc1ccccc1Oc1ncnc2c1oc1ccccc12 | i | i | i | i | 15* | 33%* | i | i | i
